Reference: ChEMBL document CHEMBL4433251, “Discovery of BR102375, a new class of non-TZD PPARγ full agonist for the treatment of type 2 diabetes” (Bioorg Med Chem Lett, 2019)
Active and inactive are the calls of the source. No cut-off for these calls is given here.

Experiments:
[1] = molecular target: T1, Peroxisome proliferator-activated receptor gamma (Mus musculus) (UniProt P37238); assay: Agonist activity at GAL4-tagged mouse PPARgamma LBD expressed in monkey CV1 cells assessed as receptor transactivation incubated for 24 hrs by luciferase reporter gene assay relative to telmisartan; type: cell-based
T1 sequence (whole entry): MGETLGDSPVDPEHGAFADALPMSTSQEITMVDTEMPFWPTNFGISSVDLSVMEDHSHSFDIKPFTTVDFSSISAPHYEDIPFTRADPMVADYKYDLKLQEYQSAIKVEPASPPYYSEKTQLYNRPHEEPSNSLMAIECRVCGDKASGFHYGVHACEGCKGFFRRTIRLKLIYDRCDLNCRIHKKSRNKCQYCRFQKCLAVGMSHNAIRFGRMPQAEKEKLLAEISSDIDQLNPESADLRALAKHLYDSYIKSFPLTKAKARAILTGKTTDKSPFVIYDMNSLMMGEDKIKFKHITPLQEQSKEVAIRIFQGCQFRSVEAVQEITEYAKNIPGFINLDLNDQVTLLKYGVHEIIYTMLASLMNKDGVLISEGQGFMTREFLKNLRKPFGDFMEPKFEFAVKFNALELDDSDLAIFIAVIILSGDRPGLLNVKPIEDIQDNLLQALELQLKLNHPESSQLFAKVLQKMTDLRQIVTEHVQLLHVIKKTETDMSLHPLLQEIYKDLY

[2] = molecular target: T2, Peroxisome proliferator-activated receptor gamma (Homo sapiens, UniProt P37231); assay: Agonist activity at PPARgamma (unknown origin) assessed as receptor transactivation after 24 hrs by TK-PPRE-Luc expressing cells based luciferase reporter gene assay
T2 sequence (P37231 whole entry): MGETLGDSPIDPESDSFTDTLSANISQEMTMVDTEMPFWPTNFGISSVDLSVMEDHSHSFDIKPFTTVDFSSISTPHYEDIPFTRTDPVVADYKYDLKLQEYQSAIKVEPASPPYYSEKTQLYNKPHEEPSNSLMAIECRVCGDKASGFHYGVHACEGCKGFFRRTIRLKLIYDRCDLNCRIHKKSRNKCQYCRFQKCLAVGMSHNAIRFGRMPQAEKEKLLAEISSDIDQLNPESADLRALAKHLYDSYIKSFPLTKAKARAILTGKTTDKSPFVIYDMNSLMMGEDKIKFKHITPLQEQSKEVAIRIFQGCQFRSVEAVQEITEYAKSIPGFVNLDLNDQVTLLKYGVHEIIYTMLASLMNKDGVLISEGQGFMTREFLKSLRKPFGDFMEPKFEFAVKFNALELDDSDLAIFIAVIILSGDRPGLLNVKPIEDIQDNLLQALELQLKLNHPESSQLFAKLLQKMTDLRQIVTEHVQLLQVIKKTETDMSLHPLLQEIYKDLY
Method in brief: (§1)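 Luciferase reporter gene assay in cells transfected with PPRE and luciferase genes; luciferase induction measured over a range of concentrations to derive EC50 and Amax; Amax expressed as a percentage relative to pioglitazone.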

[3] = molecular target: T3, Peroxisome proliferator-activated receptor gamma (Homo sapiens) (UniProt P37231); assay: Agonist activity at PPARgamma (unknown origin) assessed as receptor transactivation after 24 hrs by TK-PPRE-Luc expressing cells based luciferase reporter gene assay relative to pioglitazone; method in brief: as §1
T3 sequence (whole entry): T2 sequence (P37231 whole entry)

[4] = molecular target: hERG (KCNH2) (Homo sapiens, UniProt Q12809); assay: Inhibition of human ERG at 10 uM
Method in brief: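 hERG: % inhibition measured at 10 µM.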

[5] = Stability in mouse liver microsomes assessed as parent compound remaining at 30 mins; type: ADME, Microsome; conditions: read-out: Stability
Method in brief: (§2)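 Compound incubated with liver microsomes (mouse, rat, dog, human) for 30 min; stability expressed as % of parent concentration remaining.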

[6] = Stability in rat liver microsomes assessed as parent compound remaining at 30 mins; type: ADME, Microsome; conditions: read-out: Stability; method in brief: as §2
[7] = Stability in dog liver microsomes assessed as parent compound remaining at 30 mins; type: ADME, Canis lupus familiaris, Microsome; conditions: read-out: Stability; method in brief: as §2
[8] = Stability in human liver microsomes assessed as parent compound remaining at 30 mins; type: ADME, Microsome; conditions: read-out: Stability; method in brief: as §2
[9] = molecular target: T4, CYP1A2 (Homo sapiens, UniProt P05177); assay: Inhibition of CYP1A2 (unknown origin) assessed as enzyme remaining activity at 10 uM; type: ADME; conditions: read-out: INH
T4 sequence (P05177 whole entry): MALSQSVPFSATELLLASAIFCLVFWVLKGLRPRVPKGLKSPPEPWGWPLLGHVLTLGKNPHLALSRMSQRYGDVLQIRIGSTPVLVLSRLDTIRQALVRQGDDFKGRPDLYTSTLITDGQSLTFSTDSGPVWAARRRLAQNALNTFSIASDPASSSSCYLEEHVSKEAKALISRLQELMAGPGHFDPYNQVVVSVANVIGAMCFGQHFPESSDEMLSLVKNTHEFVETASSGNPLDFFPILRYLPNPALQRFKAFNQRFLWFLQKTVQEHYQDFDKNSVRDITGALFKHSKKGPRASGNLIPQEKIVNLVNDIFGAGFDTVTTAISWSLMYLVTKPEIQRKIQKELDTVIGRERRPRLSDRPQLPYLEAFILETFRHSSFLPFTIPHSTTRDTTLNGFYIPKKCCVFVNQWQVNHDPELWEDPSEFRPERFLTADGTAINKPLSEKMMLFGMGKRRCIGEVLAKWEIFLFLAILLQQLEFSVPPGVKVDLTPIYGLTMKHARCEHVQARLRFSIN
Method in brief: (§3)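 CYP isoforms 1A2, 2C9, 2C19, 2D6, 3A4: % remaining enzyme activity in presence of 10 uM compound.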

[10] = molecular target: CYP2C9 (Homo sapiens, UniProt P11712); assay: Inhibition of CYP2C9 (unknown origin) assessed as enzyme remaining activity at 10 uM; type: ADME; conditions: read-out: INH; method in brief: as §3
[11] = molecular target: CYP2C19 (Homo sapiens, UniProt P33261); assay: Inhibition of CYP2C19 (unknown origin) assessed as percentage remaining activity at 10 uM; type: ADME; conditions: read-out: INH; method in brief: as §3
[12] = molecular target: CYP2D6 (Homo sapiens, UniProt P10635); assay: Inhibition of CYP2D6 (unknown origin) assessed as percentage remaining activity at 10 uM; type: ADME; conditions: read-out: INH; method in brief: as §3
[13] = molecular target: CYP3A4 (Homo sapiens, UniProt P08684); assay: Inhibition of CYP3A4 (unknown origin) assessed as percentage remaining activity at 10 uM; type: ADME; conditions: read-out: INH; method in brief: as §3
[14] = Half life in mouse at 10 mg/kg, po; type: ADME, organism-based; conditions: in vivo
[15] = Tmax in mouse at 10 mg/kg, po; type: ADME, organism-based; conditions: in vivo
[16] = Cmax in mouse at 10 mg/kg, po; type: ADME, organism-based; set-up: dose 10 mg/kg, route oral; conditions: in vivo
[17] = AUClast in mouse at 10 mg/kg, po; type: ADME, organism-based; set-up: dose 10 mg/kg, route oral, time 0 - last; conditions: in vivo
[18] = test system: Mus musculus; assay: Antidiabetic activity in db/db mouse assessed as reduction in random blood glucose level at 30 mg/kg, po administered daily once for 2 weeks; type: functional, organism-based
[19] = test system: Mus musculus; assay: Antidiabetic activity in db/db mouse assessed as reduction in body weight gain at 30 mg/kg, po administered daily once for 2 weeks; type: functional, organism-based
[20] = test system: Mus musculus; assay: Antidiabetic activity in db/db mouse assessed as reduction in blood glucose level at 30 mg/kg, po administered daily once for 2 weeks and measured on day 14 by OGTT method; type: functional, organism-based
[21] = Toxicity in db/db mouse assessed as reduction in food intake at 30 mg/kg, po administered daily once and measured on day 7; type: organism-based; conditions: in vivo

Chain of CYP2C19 (P33261 whole entry): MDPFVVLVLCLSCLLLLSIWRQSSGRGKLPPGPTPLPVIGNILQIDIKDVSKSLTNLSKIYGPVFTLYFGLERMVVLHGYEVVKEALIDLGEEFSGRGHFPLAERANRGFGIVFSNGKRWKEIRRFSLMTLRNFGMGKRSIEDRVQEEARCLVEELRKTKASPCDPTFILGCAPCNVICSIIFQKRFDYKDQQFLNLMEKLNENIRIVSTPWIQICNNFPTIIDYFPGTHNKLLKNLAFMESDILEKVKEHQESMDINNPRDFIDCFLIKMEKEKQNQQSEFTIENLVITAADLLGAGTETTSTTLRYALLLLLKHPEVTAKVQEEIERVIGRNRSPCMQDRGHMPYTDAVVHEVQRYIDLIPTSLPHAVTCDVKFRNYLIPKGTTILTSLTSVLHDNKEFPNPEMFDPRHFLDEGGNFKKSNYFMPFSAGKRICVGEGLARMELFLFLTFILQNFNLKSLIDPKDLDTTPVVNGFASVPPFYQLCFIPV
Chain of CYP3A4 (P08684 whole entry): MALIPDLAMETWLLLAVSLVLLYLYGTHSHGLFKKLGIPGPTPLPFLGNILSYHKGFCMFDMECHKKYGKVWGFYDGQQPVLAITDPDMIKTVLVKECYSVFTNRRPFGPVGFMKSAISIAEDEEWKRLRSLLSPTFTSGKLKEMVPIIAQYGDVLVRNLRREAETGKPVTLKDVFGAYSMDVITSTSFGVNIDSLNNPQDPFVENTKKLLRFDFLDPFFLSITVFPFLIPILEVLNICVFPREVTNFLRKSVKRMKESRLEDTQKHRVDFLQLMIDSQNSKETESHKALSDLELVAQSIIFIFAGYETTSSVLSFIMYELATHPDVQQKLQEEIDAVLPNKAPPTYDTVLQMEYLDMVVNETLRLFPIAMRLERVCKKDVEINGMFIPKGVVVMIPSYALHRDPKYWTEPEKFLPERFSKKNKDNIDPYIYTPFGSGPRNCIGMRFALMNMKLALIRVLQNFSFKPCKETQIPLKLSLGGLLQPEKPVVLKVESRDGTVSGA
Chain of CYP2C9 (P11712 whole entry): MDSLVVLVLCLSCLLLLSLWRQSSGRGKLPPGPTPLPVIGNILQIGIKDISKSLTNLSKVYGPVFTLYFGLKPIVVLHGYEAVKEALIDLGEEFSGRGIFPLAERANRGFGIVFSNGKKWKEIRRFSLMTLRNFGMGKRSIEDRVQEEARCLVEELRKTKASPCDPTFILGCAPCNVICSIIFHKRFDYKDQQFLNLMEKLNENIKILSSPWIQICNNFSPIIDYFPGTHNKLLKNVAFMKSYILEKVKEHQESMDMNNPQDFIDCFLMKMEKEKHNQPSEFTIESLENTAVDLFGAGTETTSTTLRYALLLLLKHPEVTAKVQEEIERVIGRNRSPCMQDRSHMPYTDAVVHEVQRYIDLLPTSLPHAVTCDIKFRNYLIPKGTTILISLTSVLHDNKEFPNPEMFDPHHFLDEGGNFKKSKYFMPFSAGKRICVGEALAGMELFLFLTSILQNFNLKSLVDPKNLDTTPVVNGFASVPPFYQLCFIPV
Chain of hERG (KCNH2) (Q12809 whole entry): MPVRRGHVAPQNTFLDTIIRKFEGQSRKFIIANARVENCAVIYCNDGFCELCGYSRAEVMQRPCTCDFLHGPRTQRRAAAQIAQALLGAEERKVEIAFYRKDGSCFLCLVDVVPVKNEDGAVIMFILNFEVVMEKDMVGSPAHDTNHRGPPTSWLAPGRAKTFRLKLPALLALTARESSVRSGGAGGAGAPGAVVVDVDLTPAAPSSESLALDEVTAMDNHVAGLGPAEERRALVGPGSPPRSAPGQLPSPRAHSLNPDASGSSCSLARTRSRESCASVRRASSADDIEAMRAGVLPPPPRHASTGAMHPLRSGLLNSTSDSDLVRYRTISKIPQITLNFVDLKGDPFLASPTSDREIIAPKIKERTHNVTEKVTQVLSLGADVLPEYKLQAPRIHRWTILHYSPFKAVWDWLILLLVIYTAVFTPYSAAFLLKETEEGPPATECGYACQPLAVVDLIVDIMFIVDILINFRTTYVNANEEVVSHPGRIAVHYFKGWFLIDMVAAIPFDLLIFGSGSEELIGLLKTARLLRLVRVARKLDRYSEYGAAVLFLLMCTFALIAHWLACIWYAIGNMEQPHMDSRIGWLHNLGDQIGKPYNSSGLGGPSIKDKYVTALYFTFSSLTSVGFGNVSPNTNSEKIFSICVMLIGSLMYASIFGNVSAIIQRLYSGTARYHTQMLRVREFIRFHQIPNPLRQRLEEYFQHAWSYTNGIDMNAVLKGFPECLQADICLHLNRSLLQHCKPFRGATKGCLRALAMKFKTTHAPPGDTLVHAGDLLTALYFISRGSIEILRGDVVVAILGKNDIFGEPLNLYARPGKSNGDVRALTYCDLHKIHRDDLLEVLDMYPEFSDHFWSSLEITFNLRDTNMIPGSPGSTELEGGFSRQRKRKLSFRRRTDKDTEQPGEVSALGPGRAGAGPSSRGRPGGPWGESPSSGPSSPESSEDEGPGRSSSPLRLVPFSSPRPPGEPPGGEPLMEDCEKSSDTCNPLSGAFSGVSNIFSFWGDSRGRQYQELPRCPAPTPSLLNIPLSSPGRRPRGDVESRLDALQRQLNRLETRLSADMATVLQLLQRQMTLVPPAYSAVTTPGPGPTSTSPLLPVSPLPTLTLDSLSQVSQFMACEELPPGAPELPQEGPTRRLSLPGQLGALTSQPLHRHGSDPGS
Chain of CYP2D6 (P10635 whole entry): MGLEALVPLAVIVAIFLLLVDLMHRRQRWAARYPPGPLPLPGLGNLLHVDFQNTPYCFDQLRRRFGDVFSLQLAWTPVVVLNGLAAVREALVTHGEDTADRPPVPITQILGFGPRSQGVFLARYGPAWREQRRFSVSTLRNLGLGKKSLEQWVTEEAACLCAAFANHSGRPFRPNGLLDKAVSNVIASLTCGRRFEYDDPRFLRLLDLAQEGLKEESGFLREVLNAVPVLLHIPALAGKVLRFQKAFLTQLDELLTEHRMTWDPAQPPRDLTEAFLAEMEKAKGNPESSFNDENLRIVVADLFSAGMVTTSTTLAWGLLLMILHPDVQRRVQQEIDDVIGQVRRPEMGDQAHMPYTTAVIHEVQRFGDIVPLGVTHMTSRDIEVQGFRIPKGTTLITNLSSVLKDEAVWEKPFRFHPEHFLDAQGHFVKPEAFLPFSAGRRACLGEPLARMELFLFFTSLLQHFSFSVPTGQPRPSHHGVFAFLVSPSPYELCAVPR

Row | Compound | %max [1] [%] | EC50 [2] [nM] | %max [3] [%] | further results
1 | CCCCc1nc(C)c(Cc2nc(C)n[nH]2)c(=O)n1Cc1ccc(-c2ccccc2-c2noc(=O)[nH]2)cc1 | 61 | – | – | –
2 | CCCCc1nc(C(C)C)c(Cc2nc(Cc3ccc(F)cc3)no2)c(=O)n1Cc1ccc(-c2ccccc2-c2noc(=O)[nH]2)cc1 | – | 1480 | 80 | –
3 | CCCCc1nc(C(C)C)c(Cc2nc(C)no2)c(=O)n1Cc1ccc(-c2ccccc2-c2noc(=O)[nH]2)cc1 | 207 | 1050 | 93 | –
4 | CCCCc1nc(C)c(Cc2noc(C(C)(C)C)n2)c(=O)n1Cc1ccc(-c2ccccc2-c2noc(=O)[nH]2)cc1 | 258 | – | – | –
5 | CCCCc1nc(C)c(Cc2nc(Cc3ccc(F)cc3)no2)c(=O)n1Cc1ccc(-c2ccccc2-c2noc(=O)[nH]2)cc1 | – | 2410 | 81 | –
6 | CCCCc1nc(C(C)C)c(Cc2nc(C3CC3)no2)c(=O)n1Cc1ccc(-c2ccccc2-c2noc(=O)[nH]2)cc1 | – | 2550 | 102 | –
7 | CCCCc1nc(C)c(Cc2nc(C(C)C)no2)c(=O)n1Cc1ccc(-c2ccccc2-c2noc(=O)[nH]2)cc1 | – | 1320 | 101 | –
8 | CCCCc1nc(C(C)C)c(Cc2nc(C(C)(C)C)no2)c(=O)n1Cc1ccc(-c2ccccc2-c2noc(=O)[nH]2)cc1 | – | 590 | 123 | inhibition at 10 µM [4]: 16%; remaining at 0.5 h [5]: 24%; remaining at 0.5 h [6]: 13%; remaining at 0.5 h [7]: 13%; remaining at 0.5 h [8]: 12%; activity at 10 µM [9]: 92%; activity at 10 µM [10]: 33%; activity at 10 µM [11]: 78%; activity at 10 µM [12]: 89%; activity at 10 µM [13]: 50%; half-life [14]: 49.2 min; Tmax [15]: 19.8 min; Cmax [16]: 547 ng/mL; AUC(0-t) [17]: 581 ng·h/mL
9 | CCCCc1nc(C(C)C)c(Cc2nnc(-c3ccc(OC)cc3)o2)c(=O)n1Cc1ccc(-c2ccccc2-c2noc(=O)[nH]2)cc1 | 73 | – | – | –
10 | CCCCc1nc(C)c(Cc2nc(C)no2)c(=O)n1Cc1ccc(-c2ccccc2-c2noc(=O)[nH]2)cc1 | 136 | – | – | –
11 | CCCCc1nc(C(C)C)c(Cc2nnc(C)s2)c(=O)n1Cc1ccc(-c2ccccc2-c2noc(=O)[nH]2)cc1 | 79 | – | – | –
12 | CCCCc1nc(C)c(Cc2noc(C(C)C)n2)c(=O)n1Cc1ccc(-c2ccccc2-c2noc(=O)[nH]2)cc1 | 233 | – | – | –
13 | CCCCc1nc(C)c(Cc2nc(Cc3ccccc3)no2)c(=O)n1Cc1ccc(-c2ccccc2-c2noc(=O)[nH]2)cc1 | – | 1750 | 105 | –
14 | CCCCc1nc(C)c(Cc2nnc(C)s2)c(=O)n1Cc1ccc(-c2ccccc2-c2noc(=O)[nH]2)cc1 | 71 | – | – | –
15 | CCCCc1nc(C)c(Cc2nc(CCOC)no2)c(=O)n1Cc1ccc(-c2ccccc2-c2noc(=O)[nH]2)cc1 | – | 4210 | 68 | –
16 | CCCCc1nc(C(C)C)c(Cc2nc(Cc3ccccc3)no2)c(=O)n1Cc1ccc(-c2ccccc2-c2noc(=O)[nH]2)cc1 | – | 1140 | 92 | –
17 | CCCCc1nc(C)c(Cc2nc(COC)no2)c(=O)n1Cc1ccc(-c2ccccc2-c2noc(=O)[nH]2)cc1 | – | 3390 | 60 | –
18 | CCCCc1nc(C(C)C)c(Cc2nnc(C)o2)c(=O)n1Cc1ccc(-c2ccccc2-c2noc(=O)[nH]2)cc1 | 80 | – | – | –
19 | CCCCc1nc(C)c(Cc2nc(Cc3cc(F)cc(F)c3)no2)c(=O)n1Cc1ccc(-c2ccccc2-c2noc(=O)[nH]2)cc1 | – | 1380 | 72 | –
20 | CCCCc1nc(C)c(Cc2noc(-c3ccccc3F)n2)c(=O)n1Cc1ccc(-c2ccccc2-c2noc(=O)[nH]2)cc1 | 150 | – | – | –
21 | CCCCc1nc(C)c(Cc2nc(C3CC3)no2)c(=O)n1Cc1ccc(-c2ccccc2-c2noc(=O)[nH]2)cc1 | – | 4250 | 89 | –
22 | CCCCc1nc(C(C)C)c(Cc2nc(C)ns2)c(=O)n1Cc1ccc(-c2ccccc2-c2noc(=O)[nH]2)cc1 | 79 | – | – | –
23 | CCCCc1nc(C(C)C)c(Cc2nnc(C(C)(C)C)s2)c(=O)n1Cc1ccc(-c2ccccc2-c2noc(=O)[nH]2)cc1 | 180 | – | – | –
24 | CCCCc1nc(C)c(Cc2nnc(-c3ccc(F)cc3)[nH]2)c(=O)n1Cc1ccc(-c2ccccc2-c2noc(=O)[nH]2)cc1 | 71 | – | – | –
25 | CCc1ccc(CCOc2ccc(CC3SC(=O)NC3=O)cc2)nc1 (stereo not drawn) [PIOGLITAZONE] | – | – | – | Activity [18]: Active; Activity [19]: inactive; Activity [20]: Active; Activity [21]: Toxic
26 | CCCCc1nc(C)c(Cc2nc(C)ns2)c(=O)n1Cc1ccc(-c2ccccc2-c2noc(=O)[nH]2)cc1 | 93 | – | – | –
27 | CCCCc1nc(C)c(Cc2nc(Cc3cccc(F)c3)no2)c(=O)n1Cc1ccc(-c2ccccc2-c2noc(=O)[nH]2)cc1 | – | 1390 | 82 | –
